Laboratory results published in ChEMBL document CHEMBL5352503, “Nonpeptidic Oxazole-Based Prolyl Oligopeptidase Ligands with Disease-Modifying Effects on α-Synuclein Mouse Models of Parkinson's Disease” (J Med Chem, 2023).
Active and inactive are the calls of the source. The calls are words filed in the database; no cut-off is given here.

Tests used:
[1] = molecular target: Prolyl endopeptidase FAP (Homo sapiens) (UniProt Q12884); test: Inhibition of human FAP expressed in Sf9 insect cells using […] at 1 to 10 uM preincubated for 15 mins followed by substrate addition and measured for 10 mins; conditions: dose 1-10 µM, time 25.0 min
Method in brief: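 Z-Gly-Pro-AMC at 50 μM, pH 8, in 0.05 M Tris-HCl with 0.1% glycerol, 1 mg/mL BSA and 140 mM NaCl. Enzyme preincubated with compound 15 min at 37 °C. AMC release read kinetically at ex 380/em 465 nm for at least 10 min at 37 °C.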

[2] = molecular target: Dipeptidyl peptidase 2 (Homo sapiens) (UniProt Q9UHL4); test: Inhibition of recombinant human DPP2 using Lys-Ala-pNA as substrate at 1 to 10 uM preincubated for 15 mins followed by substrate addition and measured for 10 mins; conditions: dose 1-10 µM, time 25.0 min
Method in brief: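 Recombinant human DPP2 with 1 mM Lys-Ala-pNA, pH 5.5, in 100 mM NaAc, 10 mM EDTA and 14 μg/mL aprotinin. Compound at 1 and 10 μM, preincubated 15 min at 37 °C. pNA release read kinetically at 405 nm for at least 10 min at 37 °C.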

[3] = molecular target: Dipeptidyl peptidase 9 (Homo sapiens) (UniProt Q86TI2); test: Inhibition of human DPP9 expressed in Sf9 insect cells using Ala-Pro-para-nitroanilide as substrate at 1 to 10 uM preincubated for 15 mins followed by substrate addition and measured for 10 mins; conditions: dose 1-10 µM, time 25.0 min
Method in brief: (§1)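 Ala-Pro-pNA substrate at 25 μM for DPP4 (purified from human seminal plasma) or 150 μM for DPP9 (Sf9-expressed). Buffer pH 7.4: 0.05 M HEPES-NaOH, 0.1% Tween-20, 0.1 mg/mL BSA, 150 mM NaCl. Compound at 1 and 10 μM final, preincubated 15 min at 37 °C. pNA release read kinetically at 405 nm for at least 10 min.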

[4] = molecular target: Dipeptidyl peptidase 4 (Homo sapiens) (UniProt P27487); test: Inhibition of human DPP4 using Ala-Pro-para-nitroanilide as substrate at 1 to 10 uM preincubated for 15 mins followed by substrate addition and measured for 10 mins; conditions: dose 1-10 µM, time 25.0 min; method in brief: as §1
[5] = molecular target: Alpha-synuclein (Homo sapiens) (UniProt P37840); test: Inhibition of alpha-synuclein (unknown origin) dimerization transfected in HEK293 cells at 10 uM incubated for 4 hrs by luminescence based multimode plate reader method; format: cell-based
[6] = molecular target: Alpha-synuclein (Homo sapiens) (UniProt P37840); test: Inhibition of alpha-synuclein (unknown origin) dimerization transfected in PREP knockout HEK293 cells at 10 uM incubated for 4 hrs by luminescence based multimode plate reader method; format: cell-based
Method in brief: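 Split Gaussia luciferase protein-fragment complementation in HEK-293 PREP-KO cells, run like the N2A protocol. Cells transfected with αSyn-Gluc1 and αSyn-Gluc2; 48 h later treated 4 h at 10 μM. Luminescence read after injecting native coelenterazine.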

[7] = system: HEK293; test: Induction of autophagy in PREP knockout HEK293 cells assessed as LC3B-II expression level at 10 uM incubated for 24 hrs by Western blot analysis; format: functional, cell-based; conditions: Homo sapiens
Method in brief: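 HEK-293 PREP-KO cells, grown with 20% FBS, plated 500,000/well and attached overnight. Treated at 10 μM for 4 or 24 h (0.1% DMSO vehicle), then lysed in RIPA. LC3BII measured by Western blot, 30 μg protein loaded, band OD normalized to β-actin or vinculin.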

[8] = system: HEK293; test: Cytotoxicity against HEK293 cells assessed as cell viability at 1 to 100 uM incubated for 24 hrs by MTT assay; format: toxicity, cell-based; conditions: human, hek293, 24 h, dose 1-100 µM
[9] = system: SH-SY5Y; test: Cytotoxicity against human SH-SY5Y cells assessed as cell viability at 1 to 100 uM incubated for 24 hrs by MTT assay; format: toxicity, cell-based; conditions: dose 1-100 µM
[10] = system: Neuron; test: Cytotoxicity against mouse primary neurons cells assessed as cell viability at 1 to 100 uM incubated for 48 hrs by MTT assay; format: toxicity, cell-based; conditions: dose 1-100 µM
[11] = molecular target: Alpha-synuclein (Homo sapiens) (UniProt P37840); test: Inhibition of alpha-synuclein (unknown origin) dimerization transfected in mouse Neuro2a cells at 10 uM incubated for 4 hrs by Protein-fragment complementation assay; format: cell-based
[12] = system: HEK293; test: Induction of autophagic flux in HEK293 cells expressing GFP-LC3B-RFP at 10 uM incubated for 24 hrs by Hoechst staining based assay; format: functional, cell-based; conditions: Homo sapiens
[13] = system: HEK293; test: Activation of PP2A in HEK293 cells by measuring decrease in ratio between Tyr307 phosphorylated inactive PP2Ac to total PP2Ac at 1 uM incubated for 4 hrs by Western blot analysis; format: cell-based; conditions: Homo sapiens, filed as activator
Method in brief: (§2)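 HEK-293 cells seeded 500,000/well, attached overnight, then exposed to compound (0.1% DMSO vehicle) for 4 or 24 h. Lysed in RIPA. Western blot with 30 μg protein on 4–20% gels, PVDF transfer, skim-milk block, primary antibody overnight at +4 °C. Detection by chemiluminescence, band OD normalized to β-actin or vinculin. pPP2Ac is the Tyr307-phosphorylated form.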

[14] = Activation of PP2A in HEK293 cells by measuring decrease in ratio between Tyr307 phosphorylated inactive PP2Ac to total PP2Ac incubated for 4 hrs by Western blot analysis; format: cell-based; conditions: Homo sapiens, HEK293, 4 h; method in brief: as §2
[15] = system: HEK293; test: Activation of PP2A in HEK293 cells assessed as decrease in inactive phosphorylated PP2Ac level at 1 uM incubated for 4 hrs by Western blot analysis; format: cell-based; conditions: Homo sapiens, filed as activator; method in brief: as §2
[16] = system: HEK293; test: Activation of PP2A in HEK293 cells assessed as increase in total PP2Ac level at 0.01 to 50 uM incubated for 4 hrs by Western blot analysis; format: cell-based; conditions: Homo sapiens, filed as activator, dose 0.01-50 µM; method in brief: as §2
[17] = system: HEK293; test: Activation of PP2A in HEK293 cells assessed as increase in LC3B-II level at 0.1 to 10 uM incubated for 4 hrs by Western blot analysis; format: cell-based; conditions: Homo sapiens, filed as activator, dose 0.1-10 µM; method in brief: as §2
[18] = system: HEK293; test: Activation of PP2A in HEK293 cells assessed as decrease in phosphorylated PP2Ac level at 10 uM incubated for 4 hrs by immunoblot analysis; format: cell-based; conditions: Homo sapiens, filed as activator; method in brief: as §2
[19] = system: HEK293; test: Activation of PP2A in HEK293 cells assessed as increase in total PP2Ac level at 10 uM incubated for 4 hrs by immunoblot analysis; format: cell-based; conditions: Homo sapiens, filed as activator; method in brief: as §2
[20] = system: HEK293; test: Activation of PP2A in HEK293 cells assessed as increase in LC3B-II level at 10 uM incubated for 4 hrs by immunoblot analysis; format: cell-based; conditions: Homo sapiens, filed as activator; method in brief: as §2
[21] = system: HEK293; test: Activation of PP2A in HEK293 cells assessed as decrease in phosphorylated PP2Ac level at 10 uM incubated for 24 hrs by immunoblot analysis; format: cell-based; conditions: Homo sapiens; method in brief: as §2
[22] = system: HEK293; test: Activation of PP2A in HEK293 cells assessed as increase in total PP2Ac level at 10 uM incubated for 24 hrs by immunoblot analysis; format: cell-based; conditions: Homo sapiens, filed as activator; method in brief: as §2
[23] = system: HEK293; test: Activation of PP2A in HEK293 cells assessed as increase in LC3B-II level at 10 uM incubated for 24 hrs by immunoblot analysis; format: cell-based; conditions: Homo sapiens, filed as activator; method in brief: as §2
[24] = In vivo inhibition of PREP in C57BL/6JRccHsd mouse liver at 10 mg/kg, ip measured for 3 hrs by LC-MS analysis relative to control; format: functional
[25] = Permeability of the compound across blood brain barrier in C57BL/6JRccHsd mouse at 1.86 uM, ip measured at 15 mins by LC-MS analysis; format: ADME, organism-based; conditions: 0.25 h
Method in brief: (§3)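 Male C57BL/6JRCcHsd mice, 10 weeks old, dosed 10 mg/kg i.p. in 5% Tween-20 in 0.9% NaCl. Brains collected at 15, 30, 45, 60, 120 and 180 min. Brain compound concentration measured by LC-MS, and AUC0–180 min calculated.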

[26] = Permeability of the compound across blood brain barrier in C57BL/6JRccHsd mouse at 1.11 uM, ip measured at 30 mins by LC-MS analysis; format: ADME, organism-based; conditions: 0.5 h; method in brief: as §3
[27] = Drug elimination in C57BL/6JRccHsd mouse brain at 10 mg/kg, ip measured at 180 mins by LC-MS analysis; format: ADME, organism-based; conditions: in vivo, 3 h; method in brief: as §3
[28] = system: Mus musculus; test: Upregulation of total PP2Ac level in C57BL/6JRccHsd mouse brain at 10 mg/kg, ip measured after 45 mins by Western blot analysis; format: functional, organism-based
Method in brief: (§4)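 Mice given 10 mg/kg i.p. in 5% Tween-20 in 0.9% NaCl, with vehicle-injected controls. Brains collected 45 min after injection. Homogenates analysed by Western blot for pPP2A, PP2A and LC3BII, with OD normalized to β-actin or vinculin.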

[29] = system: Mus musculus; test: Upregulation of LC3B-II level in C57BL/6JRccHsd mouse brain at 10 mg/kg, ip measured after 45 mins by Western blot analysis; format: functional, organism-based; method in brief: as §4
[30] = system: Mus musculus; test: Anti-parkinson activity in AAV2-CBA-alpha-synuclein virus vector injected Parkinson's disease C57BL/6JRccHsd mouse model assessed as motor deficit by measuring decrease in use of ipsilateral forepaw usage at 10 mg/kg/day, ip administered for 2 to 4 weeks of treatment by cylinder test; format: functional, organism-based; conditions: time 2-4 weeks
Method in brief: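 Male C57BL/6JRCcHsd mice, 10–11 weeks old, got a unilateral AAV2-CBA-αSyn injection above the SNpc. Dosing started 4 weeks later at 10 mg/kg/day i.p. by Alzet minipump. Ipsilateral forepaw use was scored by cylinder test at 6 and 8 weeks post-injection, against vehicle-treated αSyn-injected and AAV-GFP control mice. Two-way ANOVA with Dunnett's comparisons was used.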

[31] = system: Mus musculus; test: Downregulation of alpha-syn oligomer expression in C57BL/6JRccHsd mouse striatum injected with AAV2-CBA-alpha-synuclein virus at 10 mg/kg/day, ip administered for 2 weeks by optical density based analysis; format: functional, organism-based
Method in brief: (§5)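 Unilateral AAV2-CBA-αSyn was injected above the SNpc of male C57BL/6JRCcHsd mice. Dosing at 10 mg/kg/day i.p. by Alzet minipump began 4 weeks after injection. Brain sections were immunostained for oligomer-specific αSyn and optical density was measured in striatum and SNpc, with n = 7–9/group, reported as mean ± SEM.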

[32] = system: Mus musculus; test: Downregulation of alpha-syn oligomer in C57BL/6JRccHsd mouse substantia nigra pars compacta injected with AAV2-CBA-alpha-synuclein virus at 10 mg/kg/day, ip administered for 2 weeks by optical density based analysis; format: functional, organism-based; method in brief: as §5
[33] = system: Mus musculus; test: (§6) Neuroprotective activity against AAV2-CBA-alpha-synuclein virus vector injected C57BL/6JRccHsd mouse model of Parkinson's disease assessed as change in tyrosine hydroxylase positive dopaminergic neuron immunoreactivity in striatum at 10 mg/kg/day, ip administered for 2 weeks by optical density based analysis; format: functional, organism-based
[34] = system: Mus musculus; test: as §6, with “substantia nigra pars compacta” for “striatum”; format: functional, organism-based
[35] = system: Mus musculus; test: (§7) Neuroprotective activity against AAV2-CBA-GFP injected C57BL/6JRccHsd mouse model of Parkinson's disease assessed as change in tyrosine hydroxylase positive dopaminergic neuron immunoreactivity in striatum at 10 mg/kg/day, ip administered for 2 weeks by optical density based analysis; format: functional, organism-based
[36] = system: Mus musculus; test: as §7, with “substantia nigra pars compacta” for “striatum”; format: functional, organism-based
[37] = system: Mus musculus; test: (§8) Neuroprotective activity against AAV2-CBA-GFP injected C57BL/6JRccHsd mouse model of Parkinson's disease assessed as change in tyrosine hydroxylase positive cell count in substantia nigra pars compacta at 10 mg/kg/day, ip administered for 2 weeks by optical density based analysis; format: functional, organism-based
[38] = system: Mus musculus; test: as §8, with “AAV2-CBA-alpha-synuclein virus vector” for “AAV2-CBA-GFP”; format: functional, organism-based

Chain of Dipeptidyl peptidase 9 (Homo sapiens) (Q86TI2 2-863 limits assumed): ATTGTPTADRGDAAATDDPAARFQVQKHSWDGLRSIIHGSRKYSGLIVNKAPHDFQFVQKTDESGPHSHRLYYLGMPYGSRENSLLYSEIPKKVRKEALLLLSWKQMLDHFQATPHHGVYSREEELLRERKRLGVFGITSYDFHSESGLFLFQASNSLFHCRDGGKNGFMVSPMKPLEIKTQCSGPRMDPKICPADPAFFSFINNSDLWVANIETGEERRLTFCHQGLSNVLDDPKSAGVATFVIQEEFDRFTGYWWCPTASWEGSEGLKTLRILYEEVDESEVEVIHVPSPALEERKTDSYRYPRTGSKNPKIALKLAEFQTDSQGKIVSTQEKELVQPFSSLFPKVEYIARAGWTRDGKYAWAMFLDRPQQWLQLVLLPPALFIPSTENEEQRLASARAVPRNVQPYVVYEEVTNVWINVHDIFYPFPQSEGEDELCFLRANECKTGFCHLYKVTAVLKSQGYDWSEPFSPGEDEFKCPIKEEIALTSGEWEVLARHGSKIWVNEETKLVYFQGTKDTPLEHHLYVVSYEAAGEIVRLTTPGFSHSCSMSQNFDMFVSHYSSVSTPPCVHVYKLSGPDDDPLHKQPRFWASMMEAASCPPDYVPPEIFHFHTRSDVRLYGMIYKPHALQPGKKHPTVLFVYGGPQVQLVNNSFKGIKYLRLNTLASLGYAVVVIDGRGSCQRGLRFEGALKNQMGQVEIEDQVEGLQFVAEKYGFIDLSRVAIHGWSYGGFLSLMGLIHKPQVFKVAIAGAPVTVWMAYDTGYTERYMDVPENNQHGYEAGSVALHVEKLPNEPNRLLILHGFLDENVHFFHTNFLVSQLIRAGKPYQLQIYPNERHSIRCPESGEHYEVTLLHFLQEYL
Chain of Dipeptidyl peptidase 4 (Homo sapiens) (P27487 whole entry, looked up): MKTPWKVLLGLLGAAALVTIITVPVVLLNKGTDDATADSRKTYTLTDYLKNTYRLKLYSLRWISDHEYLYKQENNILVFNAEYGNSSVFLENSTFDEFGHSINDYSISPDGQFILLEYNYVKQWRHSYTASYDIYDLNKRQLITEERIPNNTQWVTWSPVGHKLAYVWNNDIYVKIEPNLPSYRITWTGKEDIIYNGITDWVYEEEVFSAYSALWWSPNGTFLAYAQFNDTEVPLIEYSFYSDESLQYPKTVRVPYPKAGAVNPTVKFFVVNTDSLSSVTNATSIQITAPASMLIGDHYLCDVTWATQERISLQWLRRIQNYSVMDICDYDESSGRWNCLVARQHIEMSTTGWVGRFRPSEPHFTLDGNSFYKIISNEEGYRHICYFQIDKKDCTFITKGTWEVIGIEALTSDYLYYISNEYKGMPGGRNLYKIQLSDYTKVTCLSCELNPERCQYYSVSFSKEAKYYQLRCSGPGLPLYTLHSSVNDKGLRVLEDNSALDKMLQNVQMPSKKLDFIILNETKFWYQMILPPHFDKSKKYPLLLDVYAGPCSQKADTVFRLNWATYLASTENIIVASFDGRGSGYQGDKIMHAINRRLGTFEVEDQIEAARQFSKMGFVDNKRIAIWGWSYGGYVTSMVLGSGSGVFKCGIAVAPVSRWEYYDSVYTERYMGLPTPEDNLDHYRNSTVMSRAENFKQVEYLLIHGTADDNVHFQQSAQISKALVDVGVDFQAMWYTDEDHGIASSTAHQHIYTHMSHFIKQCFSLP
Chain of Prolyl endopeptidase FAP (Homo sapiens) (Q12884 whole entry): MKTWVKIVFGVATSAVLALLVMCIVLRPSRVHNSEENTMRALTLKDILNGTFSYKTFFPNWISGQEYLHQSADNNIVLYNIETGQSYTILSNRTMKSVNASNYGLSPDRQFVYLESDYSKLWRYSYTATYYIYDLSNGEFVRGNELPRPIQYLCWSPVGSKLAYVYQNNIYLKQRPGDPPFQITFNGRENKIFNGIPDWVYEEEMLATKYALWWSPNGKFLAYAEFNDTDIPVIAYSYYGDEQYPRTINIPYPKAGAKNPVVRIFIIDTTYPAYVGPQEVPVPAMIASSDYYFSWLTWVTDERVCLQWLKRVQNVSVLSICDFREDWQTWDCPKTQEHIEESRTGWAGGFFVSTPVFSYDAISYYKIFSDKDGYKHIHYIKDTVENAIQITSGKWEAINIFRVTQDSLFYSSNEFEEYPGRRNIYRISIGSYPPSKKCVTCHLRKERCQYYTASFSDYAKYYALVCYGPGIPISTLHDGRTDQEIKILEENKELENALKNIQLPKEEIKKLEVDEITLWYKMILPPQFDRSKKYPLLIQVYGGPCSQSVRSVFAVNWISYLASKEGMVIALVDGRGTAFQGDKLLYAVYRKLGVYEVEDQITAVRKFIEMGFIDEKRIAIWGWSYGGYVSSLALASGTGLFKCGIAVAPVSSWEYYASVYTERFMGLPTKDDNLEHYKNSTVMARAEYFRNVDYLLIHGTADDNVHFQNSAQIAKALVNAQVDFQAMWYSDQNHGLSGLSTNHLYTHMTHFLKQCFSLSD

Cc1nc(CCCc2ccccc2)oc1N1CCC[C@H]1C#N
inhibition [1]: inactive
inhibition [2]: inactive
inhibition [3]: inactive
inhibition [4]: inactive
inhibition [5]: Active
inhibition [6]: inactive
Activity [7]: inactive
Activity [8]: Non-Toxic
Activity [9]: Non-Toxic
Activity [10]: Non-Toxic
inhibition [11]: Active
Activity [12]: Active
Activity [13]: Active
EC50 [14]: 275 nM
Activity [15]: Active
Activity [16]: Active
Activity [17]: Active
Activity [18]: Active
Activity [19]: Active
Activity [20]: Active
Activity [21]: inactive
Activity [22]: Active
Activity [23]: Active
inhibition in vivo at 10 mg/kg [24]: ~25%
pBBB [25]: Permeable
pBBB [26]: Permeable
Drug excretion [27]: Not Active
Activity [28]: Active
Activity [29]: Active
Activity [30]: Active
Activity [31]: Active
Activity [32]: inactive
Activity [33]: inactive
Activity [34]: inactive
Activity [35]: inactive
Activity [36]: inactive
Activity [37]: inactive
Activity [38]: inactive
